The values below come from PubChem BioAssay AID504775 (Broad Institute, 2011).

The campaign covered roughly 320,000 compounds. About 310 (0.097%) were called active. Many of the other results were omitted from the sample, so actives are more common in it than they were. A number with no mark means an inactive call.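 The calls were made as follows: active = mean replicate activation of at least 60% and every replicate at or above 60%; inconclusive = mean or all-replicate condition met, but not both; inactive = mean below 60% and not all replicates reaching 60%.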

This assay can be described thus: enhancers of HDL lipid transfer via mSR-BI – ldlA[mSR-BI] CHO cells, DiI fluorescence, primary screen (AID 504775).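 Also: 0% = median plate neutral-control signal and 100% = twice that signal.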 To be noted: DiI-HDL uptake fluorescence, 3 h, at 12.5 µM, active compounds read high, 100 = double the neutral-control signal. A digest of the protocol: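 Material: SR-BI-overexpressing, LDLR-lacking CHO cells; schedule: compound exposure 3 h, 37 °C; reagent: DiI-labelled HDL at 10 µg/mL final; technique: bottom-read fluorescence, 550/595 nm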
`CC(C)C(c1nnnn1C1CCCCC1)N1CCN(C(=O)c2ccco2)CC1` (stereo not drawn): the activation was 4.65%.

As to `O=C(CC(=O)c1cccnc1)c1ccccc1`, the activation was -1.21%. The same measure for `O=C1CC(c2ccccc2)C(c2ccccc2)=NN1` (stereo not drawn): 1.49%; for `COc1cc(O)c2c(=O)c3c(O)c(O)ccc3oc2c1OC`: -10.1%; for `NC(=S)NN=C1CCCC(C(F)(F)F)C1` (stereo not drawn): -74%.

`COc1cccc2oc(CCc3ccccc3)cc(=O)c12`: the activation was 4.54%. The result for `COc1ccc(CNC(=O)CN2C(=O)c3ccccc3S2(=O)=O)cc1` reads 16.4%; that for `N#CCc1c[nH]c2ccc([N+](=O)[O-])cc12`, 13.4%.

Turning to `CCCCNC1(C#N)CCN(Cc2ccccc2)CC1`, the activation is 2.1%. The result for `Cc1ccc(S(=O)(=O)CCC(=O)OCC(=O)N(C)Cc2ccccc2)cc1` reads 31.8%; that for `C#CCOCCOCCOCCNc1nc(N2CCN(C(=O)Cn3cc(CCO)nn3)CC2)nc(N2CCN(C(=O)Cn3cc(CCCN=C(N)N)nn3)CC2)n1`, 17.5%; that for `COc1ccc(NS(=O)(=O)c2ccc(N3CCOCC3)c(NC(=O)/C=C/C(=O)O)c2)cc1`, 22.2%.

`CC(C)CN1CC(C)C(=O)N(c2ccccc2)C1=S` (stereo not drawn): the activation was 3.77%. The result for `CCc1ccccc1NC(=O)CN(C)S(=O)(=O)c1ccc2c(c1)c(=O)n(C)c(=O)n2C` reads -3.85%; that for `CCOC(=O)C(Cc1ccc(N)cc1)N1C(=O)c2ccccc2C1=O` (stereo not drawn), -16%; that for `COc1ccc(C2NCCCC2c2ccccc2)cc1` (stereo not drawn), -26.9%. Take `CN(C)CCNC(=O)c1ccc(Cl)c2cc3ccccc3nc12`: the activation was 8.43%. For `CCCCOC(=O)c1[nH]c(C)c(C(=O)OC)c1C`, the activation is 176% (active). Regarding `CC(C)c1ccc(C=NNc2ccc([N+](=O)[O-])cn2)cc1`, the activation was 2.92%.

Turning to `COc1ccc(C(CNC(=O)c2cccc(S(=O)(=O)Nc3ccc(Br)cc3)c2)N(C)C)cc1` (stereo not drawn), the activation is 24.3%.

Take `CN(C(=O)c1ccc(NC(=O)Cc2cccc(NC(=O)C3CCN(C(=O)c4ccccc4)CC3)c2)cc1)C1CC1`: the activation is -15%. In the case of `O=c1oc2ccccc2c(=O)c2ccccc12`, the activation is 23.4%.

With `COc1ccc(/C=C/C(=O)OCC(=O)N2CCN(S(=O)(=O)c3ccc(C)cc3C)CC2)cc1OC`, the activation was -71.9%. The result for `O=C1C2C3C=CC(C3)C2C(=O)N1c1ncc([N+](=O)[O-])s1` (stereo not drawn) reads 8.82%; that for `Cc1sc(NC(=O)C2=COCCO2)c(C#N)c1C`, 172% (active); that for `O=C(NNS(=O)(=O)c1ccc(F)cc1)c1ccc([N+](=O)[O-])cc1Cl`, 4.85%. For the compound `COC(=O)CC(CC(=O)OC)n1cccc1`, the activation is 7.62%. The same measure for `NC(=O)c1ncn([C@@H]2O[C@H](CNCc3cnc(N4CCOCC4)s3)[C@@H](O)[C@H]2O)n1`: -12%; for `CC(C)=CCc1ccc(O)c(=O)cc1C(C)C`: -12.4%. For the compound `Oc1cccc(CCc2ccccn2)c1`, the activation was 0.288%. Turning to `CCCCN1CC(COc2ccccc2)Oc2cccc(F)c2S1(=O)=O` (stereo not drawn), the activation is -3.91%. Consider `COC1=CC(=O)OC(C)(c2ccccc2)C1` (stereo not drawn), for which the activation is -8.07%. Consider `NC(=O)c1ncn([C@@H]2O[C@H](CN=C3NS(=O)(=O)c4ccccc43)[C@@H](O)[C@H]2O)n1`, for which the activation was 74.1% (active).

As for `CCOC(=O)C1CCCN(C(=O)C2CCN(S(=O)(=O)c3ccc(Cl)c(C(F)(F)F)c3)CC2)C1` (stereo not drawn), the activation was 22.7%. With `CC(C)(C)C(=O)Nc1cccc(-c2ccc[nH]2)n1`, the activation was 5.41%.

As for `CN(CCc1ccccc1)C(=O)c1cccc(NC(=O)Cc2cccc(NC(=O)C3CCCN(C(=O)CCc4ccccc4)C3)c2)c1` (stereo not drawn), the activation was -78.5%. For `N=C1c2ccccc2-c2ccccc21`, the activation is 9.24%. The same measure for `CSCCC(NC(=O)COc1ccccc1)C(=O)N1CCN(c2cccc(C(F)(F)F)c2)CC1` (stereo not drawn): -13.3%; for `COc1ccc(CCC(=O)Nc2ccc(Cl)c(S(=O)(=O)N3CCOCC3)c2)cc1OC`: -60.3%; for `CN(O)C(=S)c1ccccc1`: 24.5%. For the compound `Nc1ccc2c(c1)C(=Cc1cccnc1)c1ccccc1-2`, the activation was -10.7%. The same measure for `Cc1cc([N+](=O)[O-])ccc1NS(=O)(=O)c1ccccc1`: 11.2%; for `Cc1nc(N)sc1-c1ccccc1`: -11.1%. The result for `O=c1[nH]c(=S)[nH]c(O)c1/C=C1\C=Nc2ccccc21` reads 12.1%; that for `CCCOc1ccccc1C(=O)NCCCC(=O)O`, 21.5%. The result for `CCN1C[C@@H]2[C@@H]3C(=O)N(C)C(=O)[C@@H]3[C@](C)(C1=O)N2C(=O)c1ccccc1` reads -27.8%; that for `COc1cc(/C=C/CNC[C@H]2O[C@@H](n3cnc(C(N)=O)n3)[C@H](O)[C@@H]2O)ccc1O`, 8.13%; that for `Cc1cc(OCCCC(=O)Nc2cc(S(=O)(=O)N3CCOCC3)ccc2N2CCOCC2)ccc1Cl`, -17.2%.

Regarding `c1ccc(C(=NNc2nc3ccccc3s2)c2ccccn2)cc1`, the activation is -40.5%. The same measure for `O=C(CSC(=S)N1CCOCC1)c1ccccc1`: -13.4%; for `COc1ccccc1N1CCN(C(=O)c2ccc(NC3=NC4CS(=O)(=O)CC4S3)cc2)CC1` (stereo not drawn): 14.4%. The same measure for `CCOC(=O)c1c(C)[nH]c(C(=O)OCC(=O)N2CCCC2=O)c1C`: 24.7%; for `COc1cccc(-c2sc3ccc(OC)cc3c2-c2ccc(OCCN3CCCCC3)cc2)c1`: -2.84%; for `COc1ccc(Cn2cc(CN3CCS(=O)(=O)N(Cc4ccc(-c5cccc(Cl)c5)cc4)C(C)C3=O)nn2)cc1` (stereo not drawn): -34.7%. The result for `Nc1ccc2[nH]c(=S)sc2c1` reads -5.72%.

With `Cc1csc(NC(=O)C2=COCCO2)n1`, the activation was 11%. On to `CN(Cc1ccccc1)C(=O)c1ccc(NC2=NC3CS(=O)(=O)CC3S2)cc1` (stereo not drawn), for which the activation was -2.73%. The same measure for `CCCN(CC(=O)Nc1ccc(C(N)=O)cc1)CC(=O)Nc1ccccc1C`: 13.5%; for `Cc1nc(N)nc(Cl)c1CCC1OCCO1`: 19.5%; for `CCCCN1CC(CO)Oc2cccc(F)c2S1(=O)=O` (stereo not drawn): 10.7%. The result for `CC1=CC(=NNS(=O)(=O)c2ccc([N+](=O)[O-])cc2)CC(C)(C)C1` reads 27.7%; that for `CC(=O)CSc1nc(CCc2ccccc2)c(C#N)c(=O)[nH]1`, 11%; that for `O=C(NCCc1ccccc1)c1c[nH]c2ccc(F)cc2c1=O`, -17.9%.

Turning to `NC(=O)C1CCN(C(=O)c2cc(S(=O)(=O)N3CCN(c4ccccc4)CC3)ccc2Cl)CC1`, the activation was 3.45%. The same measure for `O=C(C1=C(O)C(=O)N(Cc2ccccc2)C1c1cccnc1)c1ccco1` (stereo not drawn): 66.5% (active). The same measure for `CC(C)Cc1nnc(N)s1`: 10.1%; for `O=C1CC(C(=O)O)NC(=S)N1` (stereo not drawn): 3.49%; for `CN1C(c2ccc(F)cc2)=CS/C1=C(/C#N)c1nnc2n1-c1ccccc1SC2`: -32.2%.

With `COc1ccccc1N(CC(=O)Nc1c(C)n(C)n(-c2ccccc2)c1=O)S(=O)(=O)c1ccccc1`, the activation is 12%.

As to `CN(CCc1ccccc1)C(=O)c1cccc(NC(=O)Cc2cccc(NC(=O)C3CCCN(C(=O)C4CCC4)C3)c2)c1` (stereo not drawn), the activation is -26.9%. `COC1=NC2=NCCN2C(OC)=N1`: the activation is 7.98%. With `CCN(CC)S(=O)(=O)c1cccc(NC(=O)c2ccc(S(=O)(=O)N3CCCC3)cc2)c1`, the activation was -41.2%. For `COc1ccc(S(=O)(=O)N2C[C@H]3CON(C)[C@H]3C[C@H]2c2cccc(Br)c2)cc1`, the activation is 7.88%. The same measure for `Cc1ccc(NC(=O)C(C)OC(=O)C2CC3CCCC(C2)C3=O)cc1S(=O)(=O)N1CCOCC1` (stereo not drawn): -2.41%; for `CCOc1cc(C(=O)N(Cc2ccccc2)c2ccc(C)cc2)ccc1OCC(=O)N1CCOCC1`: -5.71%. `COC1C(CO)OC(n2cnc3c(=S)nc(N)[nH]c32)C1O` (stereo not drawn): the activation is 8.65%. On to `O=C(NNC(=O)c1ccccc1O)c1ccccc1O`, for which the activation was -124%.

In the case of `C#CCOCCOCCOCCNc1nc(N2CCOCC2)nc(N2CCN(C(=O)[C@H](Cc3ccc(O)cc3)n3cc(CCO)nn3)CC2)n1`, the activation was 15.4%. `CN1CCOC1c1ccc(C2OCCN2C)cc1` (stereo not drawn): the activation was 6.99%. Regarding `NC(=NC(=O)c1ccccc1)N1CCOCC1`, the activation is 1.4%.

With `C1=C(N2CCOCC2)/C(=C/c2nc3ccccc3[nH]2)CC1`, the activation was 6.52%. The result for `CCOC(=O)c1c(C)[nH]c(C(=O)OCC(=O)c2ccc(OC)cc2OC)c1C` reads -45.7%. Turning to `O=C(NNS(=O)(=O)c1ccc([N+](=O)[O-])cc1)C1CCCCC1`, the activation is 62.5% (active). Take `O=C(C[C@H]1C[C@H](C(=O)N2CCOCC2)[C@@]2(CCC3CCCC3)c3[nH]c4ccc(Cl)cc4c3CCN2C1=O)NCc1ccco1`: the activation is 82.2% (active). On to `COc1ccc2c(c1)[C@H]1[C@H](CO2)[C@H](c2ccccc2)[C@]2(C)C(=O)Nc3cc(F)c(F)cc3C(=O)N12`, for which the activation was -10.6%. On to `O=C1OCC2=C1C(c1ccc(Cl)cc1)c1cc3c(cc1O2)OCO3` (stereo not drawn), for which the activation is -14%. With `CC1=CC(C)(C)Nc2ccc(OC(=O)CN3C(=O)C4CCCCC4C3=O)cc21` (stereo not drawn), the activation is 9.46%.

As to `O=C(NCc1ccccc1)c1cccc(NC(=O)C2CCCCC2)c1`, the activation was -0.488%.

Regarding `CC(C)(C)OC(=O)N(Cc1ccccc1)Cc1ccc(OCc2cccc(NC(=O)c3ccccc3)c2)cc1`, the activation is -30.4%.

As for `COC[C@@H]1NS(=O)(=O)c2ccc(Br)cc2O[C@H]1c1ccccc1`, the activation is -5.43%.

Take `Nc1cc(=O)n(Cc2ccccc2)c(=O)n1Cc1ccccc1`: the activation is -0.22%. Turning to `c1ccc2cc3c(NCCN4CCOCC4)ccnc3cc2c1`, the activation is 30.5%. The result for `COc1ccc(CNC(=O)COC(=O)C2=Cc3ccccc3OC2)cc1` reads 3.54%; that for `O=C1OC(Oc2ccc(Br)cc2)(c2ccccc2)c2ccccc21` (stereo not drawn), -0.981%. The same measure for `C=CCOC(=O)N1CCC2CC1c1cc(-c3ccc(OC)cc3)ccc12` (stereo not drawn): 4.14%; for `COc1ccc(CNCCCNCc2ccc(OC)c(OC)c2)cc1OC`: 4.58%.

On to `O=C(Cc1ccccc1)NNS(=O)(=O)c1ccc([N+](=O)[O-])cc1`, for which the activation was -11.7%.

Consider `O=C1NC(c2ccccc2)Cc2ccncc21` (stereo not drawn), for which the activation was 37.2%.
